{"data": "Published values from different studies", "MAPK14": "Mitogen-activated protein kinase 14 (MAPK14, Homo sapiens, UniProt Q16539)", "MAPK14 T106M": "Mitogen-activated protein kinase 14 (MAPK14, Homo sapiens, UniProt Q16539, T106M)", "note": "Lines come from different studies, so protocols differ."}
{"SMILES": "O=C(NS(=O)(=O)c1ccc(NCC2CCOCC2)c([N+](=O)[O-])c1)c1ccc(N2CCN(Cc3ccc(C(F)(F)F)cc3-c3ccc(Cl)cc3)CC2)cc1Oc1cnc2[nH]ccc2c1", "target": "MAPK14", "observed": "cell-free assay", "method": "competition with immobilised ligand", "tested at": "1 µM", "measurement": "remaining binding", "value": "97%"}
{"SMILES": "N#Cc1c(NC(=O)c2cccc3ccccc23)sc2c1CCCC2", "target": "MAPK14", "observed": "cell-free assay", "tested at": "0.5 µM", "measurement": "remaining signal", "value": "98.1%"}
{"SMILES": "O=C(Nc1cnn(-c2csc(C(=O)NC3COC3)c2)c1)Nc1c(F)cccc1Cl", "target": "MAPK14", "observed": "enzyme activity", "action": "inhibitor", "tested at": "5 µM", "measurement": "remaining activity", "value": "105%"}
{"SMILES": "Cc1cnc(NC2CCOCC2)nc1-n1cnc(C(=O)NC(CN)c2cc(F)cc(Cl)c2)c1 (stereo not shown)", "target": "MAPK14 T106M", "observed": "enzyme activity", "action": "inhibitor", "method": "radiometric", "tested at": "1 µM", "measurement": "remaining activity", "value": "55%"}
{"SMILES": "Cc1c(C(=O)O)cc(-c2ccc(C3CCNCC3)cc2)c2ccc(-c3ccc(C(F)(F)F)cc3)cc12", "target": "MAPK14", "observed": "binding", "method": "competition with immobilised ligand", "tested at": "1 µM", "measurement": "remaining binding", "value": "100%"}
{"SMILES": "CCN(CC)CCNC(=O)c1c(C)[nH]c(/C=C2\\C(=O)Nc3ccc(F)cc32)c1C", "target": "MAPK14 T106M", "observed": "enzyme activity", "action": "inhibitor", "tested at": "10 µM", "measurement": "inhibition", "value": "9%"}
{"SMILES": "CC(C)(C)c1nc2c(s1)c1nc(N)ncc1c1ccc(NS(=O)(=O)c3c(F)cccc3F)c(F)c12", "target": "MAPK14", "observed": "enzyme activity", "action": "inhibitor", "method": "radiometric", "tested at": "1 µM", "measurement": "remaining activity", "value": "96%"}
{"SMILES": "O=C(NCCCC1CCCCC1)c1ccc(CNC(=O)c2cnn(-c3ccccc3)c2C(F)(F)F)cc1", "target": "MAPK14", "observed": "cell-free assay", "method": "competition with immobilised ligand", "tested at": "0.1 µM", "measurement": "remaining binding", "value": "100%"}
{"SMILES": "Cc1ccc(Nc2nccc(N(C)c3ccc4c(C)n(C)nc4c3)n2)cc1S(N)(=O)=O", "target": "MAPK14", "observed": "enzyme activity", "action": "inhibitor", "tested at": "0.3 µM", "measurement": "inhibition", "value": "6%"}
{"SMILES": "N#CCCc1ccc2c(c1)-c1[nH]c3ccc([N+](=O)[O-])cc3c1CC(=O)N2", "target": "MAPK14", "observed": "cell-free assay", "tested at": "0.5 µM", "measurement": "remaining signal", "value": "91.8%"}
{"SMILES": "Cn1c(=O)n(-c2ccc(C(C)(C)C#N)cc2)c2c3cc(-c4cnc5ccccc5c4)ccc3ncc21", "target": "MAPK14", "observed": "enzyme activity", "action": "inhibitor", "tested at": "10 µM", "measurement": "remaining activity", "value": "111%"}
{"SMILES": "CN([C@@H]1CCc2c(CC(=O)O)c3cc(S(C)(=O)=O)ccc3n2C1)S(=O)(=O)c1ccc(F)cc1", "target": "MAPK14", "observed": "cell-free assay", "method": "competition with immobilised ligand", "tested at": "1 µM", "measurement": "remaining binding", "value": "100%"}
{"SMILES": "COc1cc(Nc2cnc(C#N)c(O[C@H](C)CN(C)C)n2)ncc1-c1cnn(C)c1", "target": "MAPK14", "observed": "enzyme activity", "action": "inhibitor", "method": "radiometric", "tested at": "1 µM", "measurement": "remaining activity", "value": "102%"}
{"SMILES": "Cc1cc(NC(=O)c2cccc3cc(-c4cccc5[nH]nc(N)c45)ccc23)ccc1F", "target": "MAPK14", "observed": "enzyme activity", "action": "inhibitor", "tested at": "0.1 µM", "measurement": "activity vs control", "value": "85%"}
{"SMILES": "C#Cc1cccc(Nc2ncnc3cc(OCCOC)c(OCCOC)cc23)c1", "target": "MAPK14", "observed": "cell-free assay", "tested at": "0.5 µM", "measurement": "remaining signal", "value": "95.3%"}
{"SMILES": "CC(C)(C)C(=O)c1sc(NC2CCCCC2)nc1N", "target": "MAPK14", "observed": "enzyme activity", "action": "inhibitor", "tested at": "10 µM", "measurement": "remaining activity", "value": "102%"}
{"SMILES": "Cc1ccc(C(=O)Nc2ccc(CN3CCN(C)CC3)c(C(F)(F)F)c2)cc1C#Cc1cnc2cccnn12", "target": "MAPK14", "observed": "enzyme activity", "action": "inhibitor", "tested at": "23.5 nM", "measurement": "remaining activity", "value": "29%"}
{"SMILES": "Nc1nc(Nc2ccccc2)sc1C(=O)c1c(F)cccc1F", "target": "MAPK14", "observed": "enzyme activity", "action": "inhibitor", "tested at": "10 µM", "measurement": "remaining activity", "value": "8%"}
{"SMILES": "O=C1Nc2ccc(Cl)cc2C1=Cc1cc(Cl)c(O)c(Cl)c1", "target": "MAPK14", "observed": "cell-free assay", "tested at": "0.5 µM", "measurement": "remaining signal", "value": "74.6%"}
{"SMILES": "CNC(=O)c1cc(Oc2ccc(NC(=O)Nc3ccc(Cl)c(C(F)(F)F)c3)cc2)ccn1", "target": "MAPK14 T106M", "observed": "enzyme activity", "action": "inhibitor", "tested at": "10 µM", "measurement": "inhibition", "value": "90%"}
{"SMILES": "N#CC1(c2ccccn2)CCN(Cc2cc(C(=O)N3CCCC3)c(=O)n3ccccc23)CC1", "target": "MAPK14", "observed": "cell-free assay", "method": "competition with immobilised ligand", "tested at": "1 µM", "measurement": "remaining binding", "value": "86%"}
{"SMILES": "CN(C)C1CCN(CC#Cc2nn(C3CCCC3)c3nc(NCc4ccccc4)ncc23)C1 (stereo not shown)", "target": "MAPK14", "observed": "enzyme activity", "action": "inhibitor", "method": "FRET", "tested at": "10 µM", "measurement": "inhibition", "value": "4%"}
{"SMILES": "Cc1noc([C@H]2C[C@@H](c3ccc(C(F)(F)F)cc3)CN(C(=O)N3CCS(=O)(=O)C3)C2)n1", "target": "MAPK14", "observed": "cell-free assay", "method": "competition with immobilised ligand", "tested at": "1 µM", "measurement": "remaining binding", "value": "79%"}
{"SMILES": "Cc1ccc(NC(=O)c2ccc(C)c(C(F)(F)F)c2)cc1C#Cc1nn(C2CCC(O)CC2)c2ncnc(N)c12 (stereo not shown)", "target": "MAPK14", "observed": "cell-free assay", "tested at": "10 µM", "measurement": "remaining signal", "value": "3%"}
{"SMILES": "O=C1NC(c2ccccn2)Sc2ccccc21 (stereo not shown)", "target": "MAPK14", "observed": "cell-free assay", "method": "competition with immobilised ligand", "tested at": "1 µM", "measurement": "remaining binding", "value": "81%"}
{"SMILES": "CC(C)c1ccc(NC(=O)c2cccs2)c(-c2nc3ccccc3[nH]c2=O)c1", "target": "MAPK14", "observed": "enzyme activity", "action": "inhibitor", "tested at": "1 µM", "measurement": "activity vs control", "value": "102%"}
{"SMILES": "O=C(N[C@H]1CCCCC/C=C\\C2C[C@@]2(C(=O)O)NC(=O)[C@@H]2C[C@@H](Oc3ccncc3)CN2C1=O)OC1CCCC1 (stereo partly shown)", "target": "MAPK14", "observed": "binding", "method": "competition with immobilised ligand", "tested at": "1 µM", "measurement": "remaining binding", "value": "94%"}
{"SMILES": "Cc1sc(C(=O)NC2COC2)cc1-n1cc(NC(=O)Nc2c(F)cccc2Cl)cn1", "target": "MAPK14", "observed": "enzyme activity", "action": "inhibitor", "tested at": "10 µM", "measurement": "remaining activity", "value": "93.2%"}
